Only some compounds are listed: those with a hit (about 4.8% of all), similar ones and a draw of the others.
CHOP UPR activ – activators of apoptotic CHOP UPR arm, primary screen, cell-based, CHO-CHOP luciferase reporter, luminescence, uHTS; UPR activation; percent of tunicamycin response over DMSO baseline; activation, % at 10 µM; 330,000 compounds, 0.34% hits; AID 449763, 2010;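 active = at 10 µM dose, activation of 40% or more, normalized to positive control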;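 also: 100% = tunicamycin at 10 µg/mL and 0% = DMSO alone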
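assay system = CHO CHOP reporter cells | amount = 500 CHO-CHOP cells per well | buffer or medium = F12 with 10% FBS | incubation = 16-18 h cell attachment, then 6 h compound exposure, 37 °C | detection = luminescence read with Steady-Glo | read-out = percent activation relative to tunicamycin control | controls = tunicamycin high control, DMSO low control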
UPR XBP1 act – activators of adaptive XBP1 UPR arm, primary screen, cell-based, CHO-XBP1 luciferase reporter, luminescence, uHTS; IRE1-XBP1 UPR activation; percent of tunicamycin response, DMSO as zero; activation, % at 20 µM; 330,000 compounds, 0.33% hits; AID 463104, 2010;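 active = versus positive control, 20 µM dose yields 30% or more activation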;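 also: 100% = tunicamycin at 10 µg/mL and 0% = DMSO only wells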
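Test system: CHO-XBP1 luciferase reporter cells | Buffer or medium: Serum-containing F12 medium, 10% FBS | Schedule: 6 h compound exposure at 37 °C, 5% CO2 | Detection: Steady-Glo luciferase glow luminescence, 10 min after reagent addition | Read-out basis: Activation, % of tunicamycin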
CSC inhib – cancer stem cell viability inhibitors, primary screen, luminescence; inhibition, % at 7.5 µM; cancer stem cell-like cells viability; 300,000 compounds, 1.1% hits; in the data active = inhibition above about 75%; inconclusive = no clear call, values can overlap the other calls; tested in HMLE shEcad cells
Beta cell apopt – inhibitors of cytokine-induced beta cell apoptosis, primary screen, luminescence | INS-1E cytokine-induced death, ATP luminescence, 48 h; percent of positive-control rescue, neutral wells zero | protection from apoptosis, % (concentration not given with the values) | 300,000 compounds, 0.8% hits | AID 435005, 2010;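 active = Every replicate reaches about 75%, or at least half do and their mean reaches it too, limit read from the data; inconclusive = At least half of replicates reach the limit but their mean does not; inactive = Under half of replicates reach the limit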;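 also: 0% = cytokine-treated negative control wells and 100% = positive control rescue; higher means more ATP so stronger rescue from cytokine killing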
SKKanGAS inh – S. pyogenes SKKanGAS growth inhibitors in kanamycin, primary screen, streptokinase expression inhibitor project, SKKanGAS strain, BacTiter-Glo luminescence; 300,000 compounds, 1.3% hits; 6 h; AID 1662, 2009; inhibition, % at 7.5 µM;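 active = mean replicate score, as percent of positive control median, at least 50; inconclusive = mean below 50 but one replicate at or above 50; inactive = mean and every replicate below 50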;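 also: strain carries kanamycin resistance gene driven by streptokinase promoter and grows in 40 µg/ml kanamycin; loss of luminescence reflects streptokinase promoter inhibition or plain growth inhibition; 0% = median of DMSO wells and 100% = positive control at its reference dose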
Mdm2-MdmX inh – inhibitors of human Mdm2-MdmX association, primary screen, cell-based, luminescence, split luciferase, SaOS-2, uHTS; SaOS-2 split-luciferase Mdm2/MdmX complementation; inhibition, % at 8 µM; 330,000 compounds, 3% hits;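 active = inhibition of at least 50% at 8 µM in the primary screen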
Target sequence (O15151 whole entry, looked up): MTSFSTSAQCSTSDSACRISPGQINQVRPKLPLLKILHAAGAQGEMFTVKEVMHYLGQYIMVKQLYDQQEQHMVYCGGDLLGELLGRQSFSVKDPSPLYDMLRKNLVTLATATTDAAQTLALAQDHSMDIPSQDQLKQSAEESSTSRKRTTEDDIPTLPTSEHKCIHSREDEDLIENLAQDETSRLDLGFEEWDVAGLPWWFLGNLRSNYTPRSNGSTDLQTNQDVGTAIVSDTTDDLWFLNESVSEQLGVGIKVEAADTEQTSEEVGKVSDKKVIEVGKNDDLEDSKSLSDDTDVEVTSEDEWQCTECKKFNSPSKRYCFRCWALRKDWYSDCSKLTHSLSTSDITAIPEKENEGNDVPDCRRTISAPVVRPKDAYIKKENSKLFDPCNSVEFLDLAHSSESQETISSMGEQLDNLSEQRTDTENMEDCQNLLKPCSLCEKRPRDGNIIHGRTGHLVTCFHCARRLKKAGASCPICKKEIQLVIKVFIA
Target sequence (Q00987 whole entry, looked up): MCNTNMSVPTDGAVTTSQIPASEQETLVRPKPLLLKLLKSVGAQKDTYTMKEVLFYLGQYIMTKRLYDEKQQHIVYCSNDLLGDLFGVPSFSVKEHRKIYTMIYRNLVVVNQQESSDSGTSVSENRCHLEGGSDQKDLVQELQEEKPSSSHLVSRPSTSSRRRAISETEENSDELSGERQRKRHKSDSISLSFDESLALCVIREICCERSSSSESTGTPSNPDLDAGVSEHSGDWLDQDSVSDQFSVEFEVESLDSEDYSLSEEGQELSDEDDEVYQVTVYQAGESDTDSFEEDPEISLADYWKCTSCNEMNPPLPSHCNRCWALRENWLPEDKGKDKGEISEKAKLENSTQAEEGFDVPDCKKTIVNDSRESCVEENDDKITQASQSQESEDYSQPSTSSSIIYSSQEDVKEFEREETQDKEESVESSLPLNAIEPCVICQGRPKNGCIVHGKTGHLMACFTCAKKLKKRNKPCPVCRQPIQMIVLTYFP
Mdm2 MdmX conf – Mdm2-MdmX complex disruptors, retested hits, confirmation, luminescence, single concentration. shares compounds with Mdm2-MdmX inh. Mdm2-MdmX binding, luminescent assay. inhibition, % at 8 µM. 10,000 compounds, 55% hits. AID 489028, 2010; in the data active = inhibition above about 40%
FLuc counter – full-length luciferase signal inhibition, confirmation, counter-screen for Mdm2/MdmX interaction inhibitor project, cell-based, single concentration, SaOS-2; shares compounds with Mdm2-MdmX inh; SaOS-2 full-length luciferase counterscreen, luminescence; inhibition, % at 8 µM; 6,200 compounds, 77% hits; AID 504607, 2011;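 active = mean inhibition at 8 µM reaching about 37%, which flags the compound as non-specific, limit read from the data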;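 also: p53-null SaOS-2 cells with luciferase driven by a doxycycline-inducible promoter; compound on cells about two nights before reading with doxycycline added after day one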
* marks the source's active call; other numbers are inactive results; ? = inconclusive; / = not tested or not shown; + = active, no number.

SMILES	CHOP UPR activ	UPR XBP1 act	CSC inhib	Beta cell apopt	SKKanGAS inh	Mdm2-MdmX inh	Mdm2 MdmX conf	others
CC(C)C1C(C#N)=C(N)Oc2n[nH]c(-c3ccc4ccccc4c3)c21 (stereo unspecified)	-2	2	17	11	24	57*	63*	FLuc counter=50*
CCOC(=O)Cc1nnc2c(Nc3ccc(Cl)cc3)nc3nonc3n12	1	0	56	27	?	92*	40*	FLuc counter=44*
CCCCn1c(N)c(N(CC(C)C)C(=O)C2CCN(S(=O)(=O)c3ccc(OCC)cc3)CC2)c(=O)[nH]c1=O	2	-3	-7	-1	-7	-16	/
O=C(Nc1ccc(Cl)c([N+](=O)[O-])c1)C(Sc1ccccc1)c1ccccc1 (stereo unspecified)	5	2	-5	14	23	88*	82*	FLuc counter=24
Cc1ccc(-c2nn(-c3ccccc3)c3[nH]c(=O)c(CNCc4ccccc4)cc23)cc1	5	2	53	-1	33	52*	12
CCOC(=O)CC(=O)Nc1ncnc2c1C(c1ccccc1)c1c(ccc3ccccc13)O2 (stereo unspecified)	0	-2	/	2	/	46	/
CC(C)C[C@H](NC(=O)C1CC(=O)N(c2ccc3c(c2)OCCO3)C1)C(=O)N1CCCCC1 (stereo partly specified)	-2	-7	-10	-9	0	18	/
CCOc1ccc(-c2[nH]ncc2Oc2cccc(OC)c2)c(O)c1	-1	-4	30	-1	26	36	/
Cc1ccc2c(c1)C(c1ccccc1)CC(=O)O2 (stereo unspecified)	2	-1	-3	/	-9	38	/
O=C(CCl)Nc1cccc(-c2cnc3ccccc3n2)c1	-1	-4	41	-3	5	97*	99*	FLuc counter=55*
Cc1cc(O)c(/C=N/OCc2ccc(Cl)cc2Cl)c(=O)o1	1	-2	6	-7	-7	17	/
CCn1c(CC(=O)Nc2ccc(C)c(Cl)c2)nnc1SCC(=O)Nc1nc(C)cs1	-1	1	0	-5	4	63*	-2
CCc1ccccc1Nc1ncnc2ccccc12	1	-1	-14	/	-3	5	/
CC1C/C(=C/c2ccco2)C(=O)/C(=C/c2ccco2)C1 (stereo unspecified)	6	2	/	/	-1	-1	/
COc1ccc(-c2csc(NC(=O)c3ccccc3NS(=O)(=O)c3ccc(F)c(F)c3)n2)cc1	6	3	114*	87*	84*	90*	91*	FLuc counter=22
CC(C)c1nnc(NC(=O)CS(=O)(=O)Cc2ccccc2)s1	4	-1	-7	-6	0	-6	/
C=CCNC(=O)c1onc(CS(=O)(=O)c2cc(C)cc(C)c2)c1C(=O)NCC=C	-1	-4	-17	2	-2	0	/
C[C@@H]1CN([C@H](C)CO)C(=O)c2cccc(NC(=O)Nc3ccc(C(F)(F)F)cc3)c2O[C@H]1CN(C)S(=O)(=O)c1cccs1	0	2	/	4	/	57*	41*	FLuc counter=73*
CN1C(=O)C(O)(C2COC(C)(C)CC2=O)c2cc(Br)ccc21 (stereo unspecified)	-3	0	34	-5	-2	53*	29
Cc1nc(N/N=C/c2ccc(O)cc2)c2cnn(-c3ccccc3)c2n1	4	16	-7	1	?	59*	-3
CCN(CC)C(=O)CN1C(=O)/C(=C/c2ccccc2)SC1=S	0	3	20	-60	6	63*	45*	FLuc counter=28
Cc1nc2ccccn2c1C(=O)/C=C/c1cccc([N+](=O)[O-])c1	116*	6	88*	102*	7	99*	97*	FLuc counter=28
CCOc1cc(-c2sc(Nc3ccc(CC)cc3)n[n+]2-c2ccccc2)ccc1OC	-2	1	-12	2	/	21	/
Cc1cccc(Nc2nc(N)nc(CCl)n2)c1	18	2	10	-10	-2	68*	64*	FLuc counter=61*
COc1ccc(-c2oc3ncnc(NCCCN4CCOCC4)c3c2-c2ccc(OC)cc2)cc1	-2	4	20	0	21	60*	31
SMILES	CHOP UPR activ	UPR XBP1 act	CSC inhib	Beta cell apopt	SKKanGAS inh	Mdm2-MdmX inh	Mdm2 MdmX conf	others
O=c1c2ccccc2sn1-c1ccccc1	9	-2	24	26	100*	76*	6
CCCCC1CCC(C(=O)N(CC(C)C)c2c(N)n(Cc3ccccc3)c(=O)[nH]c2=O)CC1 (stereo unspecified)	13	-6	91*	85*	-10	97*	29
CC[n+]1c(C)sc2c3ccsc3ccc21	-1	-4	-6	-17	3	-10	/
CCN(CC(=O)NCc1ccc(F)cc1)C(=O)/C=C/c1ccc(OC)c(S(=O)(=O)NC(C)C)c1	-1	4	57	9	-1	56*	55*	FLuc counter=61*
Cc1ccc(CN2[C@@H](CC3CCCCC3)COCCS2(=O)=O)cc1	-1	0	4	0	7	-25	/
COc1ccccc1N(C)S(=O)(=O)c1ccc(C)c(C(=O)NC(C)c2ccccn2)c1 (stereo unspecified)	1	0	/	3	/	-15	/
O=C(CCN1C(=O)/C(=C/c2ccc(F)cc2)SC1=S)N[C@@H](CO)Cc1ccccc1	0	-3	5	-45	-1	82*	61*	FLuc counter=37*
CCCc1nn2c(=O)cc(CSCC(=O)Nc3cccc(OC)c3)nc2s1	-1	1	49	-9	-5	4	/
COC(=O)c1cc(-c2ccc(OC)c(OC)c2)c2c(=O)[nH]c(=O)n(C)c2n1	2	2	0	-6	37	50*	22
Oc1ccc(C[C@@H]2CNCCN2CC2(c3ccccc3)CC2)cc1	2	3	-13	-4	7	40	/
O=S1(=O)c2cccc3cccc(c23)N1CCBr	0	1	-1	-6	-4	-13	/
CCn1c(SCC(=O)Nc2cccc(NC(C)=O)c2)nc2c([nH]c3ccccc32)c1=O	0	-4	-8	/	18	78*	31
C=CCN1C(=O)[C@@H]2Cc3c([nH]c4ccccc34)C(c3ccc(O)cc3)N2C1=S (stereo partly specified)	0	-5	/	/	31	29	/

Source: PubChem BioAssay (several laboratories)
